Assay outcomes: PubChem BioAssay, several laboratories
SR-BI DiI inh = mouse SR-BI HDL lipid transfer inhibition; Q61009; ldlA[mSR-BI] CHO cells, DiI-HDL uptake fluorescence, 3 h; inhibition, % at 12.5 µM; 0.96% of 320,000 active;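 active means mean replicate inhibition of at least 70% and a set share of replicates each scoring 70 or more; inconclusive means meets just one of the two criteria; inactive means fails both criteria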;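 further: 0% = median of neutral control wells and 100% = median of positive control wells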
SR-BI uptake up = activators of SR-BI mediated HDL lipid uptake | activation, % at 12.5 µM | AID 504775 | CHO ldlA[mSR-BI] cells, DiI-HDL uptake fluorescence, 3 h; 100 = double the neutral-control signal | 0.096% of 320,000 active;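 active means mean replicate activation of at least 60% and every replicate at or above 60%; inconclusive means mean or all-replicate condition met, but not both; inactive means mean below 60% and not all replicates reaching 60%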;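 further: 0% = median plate neutral-control signal and 100% = twice that signal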
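Material: SR-BI-overexpressing, LDLR-lacking CHO cells | Dosing: Single compound concentration, delivered by pin transfer | Probe or stimulus: Labelled HDL, 10 µg/mL | Signal: Bottom-read cell fluorescence after medium removal, ex 550/em 595 nm | Schedule: 3 h, 37 °C | Evaluation: HDL uptake via cellular fluorescence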
TLR9-MyD88 block = blocks human TLR9 binding to MyD88; Q9NR96+Q99836; 0.21% of 340,000 active; CHO BLA complementation TLR9-MyD88, CCF4 FRET ratio; inhibition, % at 4.98 µM; AID 504734;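 active means inhibition above the mean over all tested compounds plus 3 SD, cut at about 21% in these data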;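 further: 0% = DMSO only wells and 100% = clavulanate BLA inhibitor control wells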
NOD2-RIPK2 inh = inhibitors of human NOD2-RIPK2 interaction; CHO BLA complementation NOD2-RIPK2, CCF4 ratio; inhibition, % at 4.98 µM; O43353; 0.38% of 360,000 active; in the data active means inhibition above about 21%;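 further: 0% = vehicle only and 100% = reference blocker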
Lipid droplet = hepatic lipid droplet formation modulation; AML12 mouse hepatocytes, oleate lipid droplets, BODIPY imaging; inhibition, % at 6.5 µM; 0.4% of 240,000 active; AID 1656;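 active means lipid droplet intensity inhibited by at least 50%, with more than 500 cells counted; inconclusive means wells with under 300 cells, treated as cytotoxic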
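material = mouse AML12 hepatocyte cell line, fixed after treatment | also added = 100 µM oleic acid challenge | doses = compound at 6.5 µM only | schedule = overnight exposure | technique = Image-based BODIPY and DAPI two-channel analysis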
TLR4 MyD88 comp = blocks binding of human TLR4 to MyD88; O00206+Q99836; HeLa CL3-4 TLR4/MyD88 BLA complementation, FRET ratio; inhibition, % at 8.4 µM; 0.18% of 200,000 active; AID 861; in the data active means inhibition above about 25%;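 further: 0% = vehicle and 100% = reference inhibitor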
Target sequence (O00206 whole entry, looked up): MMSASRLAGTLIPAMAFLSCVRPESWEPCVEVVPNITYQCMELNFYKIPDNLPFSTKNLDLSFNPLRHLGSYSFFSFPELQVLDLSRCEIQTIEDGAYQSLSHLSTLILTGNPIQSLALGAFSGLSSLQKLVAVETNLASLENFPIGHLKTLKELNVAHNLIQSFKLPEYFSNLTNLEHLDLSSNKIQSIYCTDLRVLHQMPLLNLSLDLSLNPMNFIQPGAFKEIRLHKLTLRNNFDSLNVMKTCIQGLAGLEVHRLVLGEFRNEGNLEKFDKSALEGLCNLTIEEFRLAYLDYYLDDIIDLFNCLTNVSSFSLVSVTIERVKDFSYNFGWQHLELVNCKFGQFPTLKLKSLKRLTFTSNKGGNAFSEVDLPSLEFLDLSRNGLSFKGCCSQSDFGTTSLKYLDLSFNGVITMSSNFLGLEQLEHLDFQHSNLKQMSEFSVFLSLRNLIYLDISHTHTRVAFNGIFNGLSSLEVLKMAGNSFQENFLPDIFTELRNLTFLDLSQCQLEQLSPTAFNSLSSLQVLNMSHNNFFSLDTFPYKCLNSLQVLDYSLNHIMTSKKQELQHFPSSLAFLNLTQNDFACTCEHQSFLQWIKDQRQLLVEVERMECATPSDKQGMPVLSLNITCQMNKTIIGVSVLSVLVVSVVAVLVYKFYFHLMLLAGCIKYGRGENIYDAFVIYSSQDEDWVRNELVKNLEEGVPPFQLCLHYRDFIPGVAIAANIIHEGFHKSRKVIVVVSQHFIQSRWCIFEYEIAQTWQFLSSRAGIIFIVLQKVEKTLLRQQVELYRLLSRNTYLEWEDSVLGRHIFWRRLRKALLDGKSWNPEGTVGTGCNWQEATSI
Target sequence (Q99836 whole entry, looked up): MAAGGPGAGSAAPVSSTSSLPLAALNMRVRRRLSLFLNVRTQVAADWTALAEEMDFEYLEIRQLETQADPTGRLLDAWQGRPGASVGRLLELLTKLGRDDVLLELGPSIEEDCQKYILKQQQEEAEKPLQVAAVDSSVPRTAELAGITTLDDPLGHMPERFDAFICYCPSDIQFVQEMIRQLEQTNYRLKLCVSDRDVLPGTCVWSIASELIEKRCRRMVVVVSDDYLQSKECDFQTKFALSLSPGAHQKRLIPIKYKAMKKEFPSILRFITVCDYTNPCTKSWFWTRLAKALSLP
* hit, by the source's call; ? = inconclusive; . = no result shown. Rows were chosen to be rich in hits. Some 1.6% of all compounds tested hit in one or more screens of this group.

SMILES | SR-BI DiI inh | SR-BI uptake up | TLR9-MyD88 block | NOD2-RIPK2 inh | Lipid droplet | TLR4 MyD88 comp
CC(=O)NC(c1ccccc1)c1nc(-c2ccc(C)c(C)c2)cs1 (stereo unspecified) | . | . | . | -1 | . | .
COc1ccc(Br)cc1/C=N/NC(=O)c1ccc(OC)c(OC)c1 | 92* | -92 | -1 | 0 | 8 | -8
COc1cccc(OC)c1C(=O)NCCNc1nc2cc(C)cc(C)c2cc1C#N | . | . | . | 0 | . | .
CCOc1cc(/C=N/NC(=O)c2nnn(-c3nonc3N)c2C)ccc1OCc1ccc(F)cc1 | 58 | . | -1 | -2 | 14 | .
CCc1ccc(NC(=O)c2ccc(OC)c([N+](=O)[O-])c2)cc1 | 76* | -76 | -5 | -5 | 14 | -1
COc1cc(NS(=O)(=O)c2ccc(NC(=S)NC(=O)/C=C/c3ccc(OC)c(OC)c3)cc2)ncn1 | 16 | -16 | -1 | -6 | -11 | 4
CCCCNC(=O)c1cc2c(=O)n(CC)c3ccccc3c2s1 | 73* | -73 | -6 | 1 | 6 | .
CCN(CC(=O)NC1CCCC1)S(=O)(=O)c1ccc(F)cc1 | -10 | 10 | 3 | -3 | 1 | .
O=C(NNC(=O)c1ccccc1O)c1ccc(Cl)c(S(=O)(=O)N2CCc3ccccc32)c1 | 117* | -117 | -5 | 1 | . | .
CN(C)c1ccc(C(=O)Nc2nc3c(s2)CCCC3)cc1 | 84* | -84 | 2 | -19 | -13 | -5
CCCCNc1c(-c2ccc(-c3ccc(OC)cc3)c(OC)c2)nc2ccccn12 | 87* | -87 | -7 | 14 | . | .
Cc1nc([N+](=O)[O-])c(Br)n1CC(=O)c1ccc2ccccc2c1 | 14 | -14 | -5 | 22* | -8 | 4
N#CC1(NC(=O)COc2ccc(S(=O)(=O)N3CCCC3)cc2[N+](=O)[O-])CCCCC1 | -9 | 9 | 5 | 7 | . | .
Cc1ccc(C(=O)Nc2cccc(-c3ccc(N4CCOCC4)nn3)c2)cc1[N+](=O)[O-] | 73* | -73 | 3 | -2 | . | .
Cc1cccc(NC(=O)c2ccc(N(C)C3CCCCC3)c([N+](=O)[O-])c2)n1 | 85* | -85 | 1 | -16 | . | -10
Cc1cc(C(=O)N2CCc3c([nH]c4ccccc34)C2c2cccc(Cl)c2)nn1C (stereo unspecified) | 40 | -40 | -16 | -8 | 67* | 7
CCCCOC(=O)c1ccc(Nc2ncnc3nc[nH]c23)cc1 | 4 | -4 | 3 | -8 | 8 | 6
Cc1cc2cc(CN(Cc3ccc4c(c3)OCO4)C(=O)c3cnccn3)c3nnnn3c2cc1C | -10 | 10 | -3 | -5 | . | 2
Cc1ccsc1/C=N/NC(=O)c1ccc(-n2cccc2)cc1 | 77* | -77 | 6 | 2 | 5 | 12
C=C(CN(C)C)C(=O)c1cc(C)ccc1C | 81* | -81 | 0 | 45* | . | .
COc1ccccc1Nc1nc(-c2ccc3c(c2)NC(=O)CO3)cs1 | 78* | -78 | -9 | -4 | 15 | 0
CCCCCCCCOC(=O)c1cc([N+](=O)[O-])c(Sc2ncnc3nc[nH]c23)c([N+](=O)[O-])c1 | 77* | -77 | -9 | 18 | . | .
COc1ccc(OC)c(COC(=O)c2cc([N+](=O)[O-])ccc2N2CCOCC2)c1 | 59 | -59 | -12 | -3 | . | .
CCOc1ccc(CCNC(=O)C2CCN(S(=O)(=O)CC)CC2)cc1OCC | 2 | -2 | 3 | -3 | . | -3
COC(=O)/C(=C\Nc1ccc(Cl)cc1Cl)NC(=O)c1ccc(OC)cc1 | 83* | -83 | 4 | -1 | -30 | .
SMILES | SR-BI DiI inh | SR-BI uptake up | TLR9-MyD88 block | NOD2-RIPK2 inh | Lipid droplet | TLR4 MyD88 comp
CCC(C)C(NC(=O)C1CCC(C)CC1)C(=O)Nc1ccc(OC)cc1OC (stereo unspecified) | 79* | -79 | 0 | -5 | 7 | -11
CNS(=O)(=O)c1cccc(C(=O)OCC(=O)Nc2nc(OC)cc(OC)n2)c1 | -18 | 18 | 0 | 5 | . | .
CN(CCCC[C@H](CNCc1ccc(-c2ccccc2)cc1)N1C[C@H](c2ccccc2)N(CCc2ccc(Cl)c(Cl)c2)C(=O)C1=O)Cc1ccc(-c2ccccc2)cc1 | . | . | . | . | 19 | .
Cc1cc(C(=O)Nc2sc3c(c2C#N)CCCCC3)cs1 | 79* | -79 | 0 | -18 | 2 | 8
O=C(Nc1ccc(F)c(Cl)c1)Nc1csc2ccccc12 | 87* | -87 | -6 | -5 | -16 | .
CCN(CC)c1ccc(-n2cc3c(=O)n(C)c(=O)n(C)c3c2)cc1 | 74* | -74 | 0 | -7 | -3 | 4
COc1cc(OC)c(NC2=CC(=O)C(=O)c3ccccc32)cc1Cl | 102* | -102 | 10 | 5 | 15 | .
Cc1cccc(C(=O)NN/C=C/C(=O)c2ccccc2)c1 | 89* | -89 | -15 | 0 | -2 | .
CCOC(=O)c1c(C(F)(F)F)cc(-c2ccc(F)cc2)nc1C | 30 | -30 | -5 | 0 | 2 | 1
Cc1ccc(S(=O)(=O)Nc2c(C(=O)O)[nH]c3ccccc23)c(C)c1 | 0 | 0 | -9 | 0 | 2 | .
CCOC(=O)Nc1nc(-c2ccccc2)c(C(=O)c2ccc(Cl)cc2)s1 | 83* | -83 | 4 | 3 | ? | -8
CCn1c(=O)c2cc(C(=O)NCc3cccs3)sc2c2ccccc21 | 71* | -71 | 5 | -7 | 2 | -21
O=C(O)CC(C(=O)Nc1ccc(Cl)cc1Cl)C1CCCO1 (stereo unspecified) | -15 | 15 | -6 | -7 | 6 | -16
Cc1nn(-c2ccc(N3CCCCC3)nn2)c(C)c1CCC(=O)Nc1cc(F)ccc1F | 72* | -72 | -5 | 16 | -9 | .
Cc1ccccc1NC(=O)CCc1c(C)nn(-c2ccc(N3CCCCC3)nn2)c1C | 82* | -82 | -3 | -5 | 13 | .
Cc1oc(-c2cccc(Cl)c2)nc1CN1CCCC(C(=O)NC(C)c2ccc3c(c2)OCCO3)C1 (stereo unspecified) | 59 | -59 | 1 | -1 | . | 2
Cc1ccc(N/N=C(\C#N)C(N)=S)c(C)c1 | 77* | -77 | 5 | 6 | 3 | -13
Cc1ccc(C)c(C(=O)COC(=O)c2cc([N+](=O)[O-])ccc2N2CCOCC2)c1 | 73* | -73 | 4 | 4 | . | .
OCC1(CCc2ccccc2)CCN(Cc2cc(F)ccc2-n2cccn2)CC1 | . | . | -9 | 0 | -65 | 11
COc1ccc(Nc2nc(-c3cccc(OC)c3O)nc3ccccc23)cc1 | 83* | -83 | 4 | 0 | 50 | .
COc1cccc(C2=CC(c3ccc(N(C)C)cc3)n3ncnc3N2)c1 (stereo unspecified) | . | . | . | . | . | -3
O=C(NCCc1ccccc1)c1ccc2c(c1)N(Cc1ccccc1)C(=O)CS2=O (stereo unspecified) | 1 | -1 | -2 | -5 | -6 | 9
CC(NCc1cccnc1)c1ccccc1 (stereo unspecified) | -37 | 37 | 0 | -1 | -7 | .
